Source: ChEMBL document CHEMBL4145468, “Synthesis and biological evaluation of new steroidal pyridines as potential anti-prostate cancer agents” (Eur J Med Chem, 2018)
pIC50: −log10 of the molar value. The source made the active and inactive calls. No cut-off for these calls is given here.

What was measured:
[1] = system: PC-3; experiment: Induction of apoptosis in human PC3 cells assessed as necrotic cells at 0.5 uM after 48 hrs by AnnexinV-FITC/propidium iodide staining-based flow cytometric analysis (reference value: 0.5%); assay type: functional
[2] = system: PC-3; experiment: Anti-invasive activity in human PC3 cells after 48 hrs by matrigel-coated transwell assay; assay type: functional, cell-based
[3] = system: PC-3; experiment: Cell cycle arrest in human PC3 cells assessed as accumulation of cells at G2 phase at 2 uM after 48 hrs by RNase/propidium iodide staining-based flow cytometric analysis (reference value: 7.17%); assay type: functional
[4] = system: PC-3; experiment: Cell cycle arrest in human PC3 cells assessed as accumulation of cells at S phase at 0.5 uM after 48 hrs by RNase/propidium iodide staining-based flow cytometric analysis (reference value: 30.89%); assay type: functional
[5] = system: PC-3; experiment: Induction of apoptosis in human PC3 cells assessed as late apoptotic cells at 0.5 uM after 48 hrs by AnnexinV-FITC/propidium iodide staining-based flow cytometric analysis (reference value: 0.1%); assay type: functional
[6] = system: PC-3; experiment: Antimigratory activity in human PC3 cells assessed as increase in E-cadherin at 0.5 to 2 uM after 48 hrs by Western blot analysis; assay type: functional, cell-based
Procedure, shortened: (§1)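 PC-3 cells treated 48 h with compound at several concentrations, lysed in NP-40/SDS/deoxycholate buffer with PMSF. Equal lysate amounts resolved by SDS-PAGE, transferred to nitrocellulose, blocked in 5% milk 2 h, primary antibody overnight at 4 °C, HRP secondary, ECL detection; GAPDH as loading control.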

[7] = system: GES1; experiment: Antiproliferative activity against human GES-1 cells after 72 hrs by MTT assay; assay type: cell-based; conditions: GES1, 72 h
Procedure, shortened: (§2)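 Exponentially growing cells, 4×10^3/well, attached 24 h, then medium replaced with fresh medium holding graded compound concentrations for 72 h. MTT (5 mg/mL stock) added for 4 h, formazan dissolved in DMSO, absorbance at 570 nm; IC50 calculated from dose-response data.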

[8] = system: PC-3; experiment: Antimigratory activity in human PC3 cells assessed as decrease in N-Cadherin at 0.5 to 2 uM after 48 hrs by Western blot analysis; assay type: functional, cell-based; procedure, shortened: as §1
[9] = system: PC-3; experiment: Induction of apoptosis in human PC3 cells assessed as cell rounding at 0.5 to 2 uM after 48 hrs by Hoechst 33258 staining-based fluorescence microscopic analysis; assay type: functional
Procedure, shortened: (§3)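 PC-3 cells, 3×10^5/well, grown 48 h, then treated with compound at varying concentrations 48 h. Methanol-fixed ~20 min, stained with 5 ug/mL Hoechst-33258 in PBS with 0.5% Triton X-100 in dark ≥30 min; nuclear condensation/fragmentation scored by UV fluorescence microscopy.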

[10] = system: PC-3; experiment: Induction of apoptosis in human PC3 cells assessed as formation of apoptotic bodies at 0.5 to 2 uM after 48 hrs by Hoechst 33258 staining-based fluorescence microscopic analysis; assay type: functional, cell-based; procedure, shortened: as §3
[11] = system: PC-3; experiment: Induction of apoptosis in human PC3 cells assessed as early apoptotic cells at 1 uM after 48 hrs by AnnexinV-FITC/propidium iodide staining-based flow cytometric analysis (reference value: 0.3%); assay type: functional
[12] = system: MGC-803; experiment: Antiproliferative activity against human MGC803 cells after 72 hrs by MTT assay; assay type: functional, cell-based; conditions: MGC-803, 72 h; procedure, shortened: as §2
[13] = system: PC-3; experiment: Inhibition of colony formation in human PC3 cells at 0.5 to 2 uM after 7 days by crystal violet staining-based assay; assay type: functional, cell-based
Procedure, shortened: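 About 2000 PC-3 cells/well seeded, after 24 h medium replaced with compound-containing medium for 7 days. Colonies PBS-washed, fixed in 4% paraformaldehyde 30 min, crystal violet stained 30 min, destained with PBS before evaluation. Repeated three times.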

[14] = system: PC-3; experiment: Induction of apoptosis in human PC3 cells assessed as viable cells at 2 uM after 48 hrs by AnnexinV-FITC/propidium iodide staining-based flow cytometric analysis (reference value: 99.1%); assay type: functional; conditions: PC-3, 48 h, read-out: Activity
[15] = system: PC-3; experiment: Induction of apoptosis in human PC3 cells assessed as early apoptotic cells at 0.5 uM after 48 hrs by AnnexinV-FITC/propidium iodide staining-based flow cytometric analysis (reference value: 0.3%); assay type: functional
[16] = system: PC-3; experiment: Induction of apoptosis in human PC3 cells assessed as viable cells at 0.5 uM after 48 hrs by AnnexinV-FITC/propidium iodide staining-based flow cytometric analysis (reference value: 99.1%); assay type: functional; conditions: PC-3, 48 h, read-out: Activity
[17] = system: PC-3; experiment: Cell cycle arrest in human PC3 cells assessed as accumulation of cells at G1 phase at 0.5 uM after 48 hrs by RNase/propidium iodide staining-based flow cytometric analysis (reference value: 61.95%); assay type: functional
[18] = system: PC-3; experiment: Cell cycle arrest in human PC3 cells assessed as accumulation of cells at S phase at 2 uM after 48 hrs by RNase/propidium iodide staining-based flow cytometric analysis (reference value: 30.89%); assay type: functional
[19] = system: PC-3; experiment: Induction of apoptosis in human PC3 cells assessed as chromatin shrinkage at 0.5 to 2 uM after 48 hrs by Hoechst 33258 staining-based fluorescence microscopic analysis; assay type: functional, cell-based; procedure, shortened: as §3
[20] = system: PC-3; experiment: Induction of apoptosis in human PC3 cells assessed as increase in caspase-3 activation after 48 hrs by Western blot analysis; assay type: functional, cell-based; procedure, shortened: as §1
[21] = system: PC-3; experiment: Cell cycle arrest in human PC3 cells assessed as accumulation of cells at G2 phase at 0.5 uM after 48 hrs by RNase/propidium iodide staining-based flow cytometric analysis (reference value: 7.17%); assay type: functional
[22] = system: PC-3; experiment: Induction of apoptosis in human PC3 cells assessed as viable cells at 1 uM after 48 hrs by AnnexinV-FITC/propidium iodide staining-based flow cytometric analysis (reference value: 99.1%); assay type: functional; conditions: PC-3, 48 h, read-out: Activity
[23] = system: PC-3; experiment: Induction of apoptosis in human PC3 cells after 48 hrs by AnnexinV-FITC/propidium iodide staining-based flow cytometric analysis; assay type: functional, cell-based
[24] = system: PC-3; experiment: Cell cycle arrest in human PC3 cells assessed as accumulation of cells at G1 phase at 2 uM after 48 hrs by RNase/propidium iodide staining-based flow cytometric analysis (reference value: 61.95%); assay type: functional
[25] = system: PC-3; experiment: Induction of apoptosis in human PC3 cells assessed as necrotic cells at 1 uM after 48 hrs by AnnexinV-FITC/propidium iodide staining-based flow cytometric analysis (reference value: 0.5%); assay type: functional
[26] = system: PC-3; experiment: Antimigratory activity in human PC3 cells after 48 hrs by wound-healing assay; assay type: functional, cell-based
Procedure, shortened: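 PC-3 cells seeded at 3×10^5/well, grown to 80–90% confluence, monolayer scratched with pipette tip, washed, then exposed to compound (0, 0.5, 1.0, 2.0 μM) for 48 h. Wound photographed by inverted microscopy. At least three experiments.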

[27] = system: PC-3; experiment: Induction of apoptosis in human PC3 cells assessed as increase in cleaved PARP after 48 hrs by Western blot analysis; assay type: functional, cell-based; procedure, shortened: as §1
[28] = system: PC-3; experiment: Induction of apoptosis in human PC3 cells assessed as early apoptotic cells at 2 uM after 48 hrs by AnnexinV-FITC/propidium iodide staining-based flow cytometric analysis (reference value: 0.3%); assay type: functional
[29] = system: PC-3; experiment: Induction of apoptosis in human PC3 cells assessed as increase in caspase-9 activation after 48 hrs by Western blot analysis; assay type: functional, cell-based; procedure, shortened: as §1
[30] = system: PC-3; experiment: Induction of apoptosis in human PC3 cells assessed as late apoptotic cells at 2 uM after 48 hrs by AnnexinV-FITC/propidium iodide staining-based flow cytometric analysis (reference value: 0.1%); assay type: functional
[31] = system: PC-3; experiment: Antiproliferative activity against human PC3 cells after 72 hrs by MTT assay; assay type: functional, cell-based; conditions: PC-3, 72 h; procedure, shortened: as §2
[32] = system: PC-3; experiment: Induction of apoptosis in human PC3 cells assessed as late apoptotic cells at 1 uM after 48 hrs by AnnexinV-FITC/propidium iodide staining-based flow cytometric analysis (reference value: 0.1%); assay type: functional
[33] = system: PC-3; experiment: Antimigratory activity in human PC3 cells assessed as decrease in vimentin at 0.5 to 2 uM after 48 hrs by Western blot analysis; assay type: functional, cell-based; procedure, shortened: as §1
[34] = system: PC-3; experiment: Cell cycle arrest in human PC3 cells assessed as accumulation of cells at G2 phase at 1 uM after 48 hrs by RNase/propidium iodide staining-based flow cytometric analysis (reference value: 7.17%); assay type: functional
[35] = system: PC-3; experiment: Antimigratory activity in human PC3 cells after 24 hrs by transwell assay
[36] = system: PC-3; experiment: Antimigratory activity in human PC3 cells assessed as increase in occludin at 0.5 to 2 uM after 48 hrs by Western blot analysis; assay type: functional, cell-based; procedure, shortened: as §1
[37] = system: ECa-109 cell line; experiment: Antiproliferative activity against human EC109 cells after 72 hrs by MTT assay; assay type: functional, cell-based; conditions: ECa-109, 72 h; procedure, shortened: as §2
[38] = system: PC-3; experiment: Induction of apoptosis in human PC3 cells assessed as necrotic cells at 2 uM after 48 hrs by AnnexinV-FITC/propidium iodide staining-based flow cytometric analysis (reference value: 0.5%); assay type: functional
[39] = system: LNCaP; experiment: Antiproliferative activity against human LNCAP cells after 72 hrs by MTT assay; assay type: functional, cell-based; procedure, shortened: as §2
[40] = system: PC-3; experiment: Cell cycle arrest in human PC3 cells assessed as accumulation of cells at S phase at 1 uM after 48 hrs by RNase/propidium iodide staining-based flow cytometric analysis (reference value: 30.89%); assay type: functional
[41] = system: PC-3; experiment: Cell cycle arrest in human PC3 cells assessed as accumulation of cells at G1 phase at 1 uM after 48 hrs by RNase/propidium iodide staining-based flow cytometric analysis (reference value: 61.95%); assay type: functional

`CCOc1cc(-c2cccnc2)cc([C@H]2CC[C@H]3[C@@H]4CC=C5C[C@@H](O)CC[C@]5(C)[C@H]4CC[C@]23C)n1` was tested, and the Activity [1] was 0.5%, the Activity [2] was “Dose-dependent effect” and the Activity [3] was 10.87%. The Activity [4] was 33.56%, the Activity [5] was 2.6% and the Activity [6] was “Active”. For the same compound, the pIC50 [7] was 5.11, the Activity [8] was “Active” and the Activity [9] was “Active”. For the same compound, the Activity [10] was “Active”, the Activity [11] was 9.1% and the pIC50 [12] was 5.56. The inhibition [13] was “Active”, the viability at 2 µM [14] was 73.3% and the Activity [15] was 10.7%. For the same compound, the viability at 0.5 µM [16] was 86.2%, the Activity [17] was 55.52% and the Activity [18] was 35.77%. The Activity [19] was “Active”, the Activity [20] was “Dose-dependent effect” and the Activity [21] was 10.92%. The viability at 1 µM [22] was 76.7%, the Activity [23] was “Dose-dependent effect” and the Activity [24] was 53.36%. The Activity [25] was 2.5%, the Activity [26] was “Dose-dependent effect” and the Activity [27] was “Dose-dependent effect”. For the same compound, the Activity [28] was 7.3%, the Activity [29] was “Dose-dependent effect” and the Activity [30] was 14.9%. The pIC50 [31] was 5.81, the Activity [32] was 11.7% and the Activity [33] was “Active”. For the same compound, the Activity [34] was 11.09%, the Activity [35] was “Dose-dependent effect” and the Activity [36] was “Active”. The pIC50 [37] was 5.27, the Activity [38] was 4.6% and the pIC50 [39] was 5.07. It also gave an Activity [40] of 33.48% and an Activity [41] of 55.44%.
